Assay results reported in ChEMBL document CHEMBL1131417, “Characterization of novel N,N'-disubstituted piperazines as sigma receptor ligands” (J Med Chem, 1998).

Each compound was assayed against Sigma 2 receptor (assay: Binding affinity was tested against sigma-2 receptor site in presence of dextrallorphan in rat liver membranes.).
Assay type: cell membranes, Membrane; call rule not given here
In short: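 Rat liver membranes (160 μg protein) incubated with 5 nM [3H]DTG plus 1 μM dextrallorphan to mask σ-1 sites, in Tris-HCl pH 8.0, 120 min at 25 °C. Twelve competitor concentrations spanning 0.05–10 000 nM or 0.5–100 000 nM. IC50 from iterative curve fit, converted to apparent Ki by Cheng–Prusoff. Mean ± SEM of 2–3 experiments, each in duplicate.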
In the case of `NCCCCN1CCN(CCCc2ccccc2)CC1`, the Ki is reported as 999 nM.
In the case of `COc1ccccc1CCN1CCN(CCc2ccccc2OC)CC1`, the Ki is reported as 17 nM.
Work on `COc1ccc(CCN2CCN(C(=O)Cc3ccc(OC)cc3)CC2)cc1` yielded a Ki of 744 nM.
With `O=C(Cc1ccccc1[N+](=O)[O-])N1CCN(CCCc2ccccc2)CC1` the Ki was 76 nM.
`COc1ccc(CCN2CCN(CCCc3ccccc3)CC2)cc1` showed a Ki of 29 nM.
`O=[N+]([O-])c1cccc(CCN2CCN(CCCc3ccccc3)CC2)c1` was tested, and the Ki was 9.4 nM.
Work on `COc1ccc(CCN2CCN(CCc3ccc(OC)cc3)CC2)cc1` yielded a Ki of 99 nM.
With `COc1cccc(CCN2CCN(CCc3cccc(OC)c3)CC2)c1` the Ki was 29 nM.
With `COc1ccccc1CC(=O)N1CCN(CCCc2ccccc2)CC1` the Ki was 294 nM.
Work on `Nc1ccc(CCN2CCN(CCCc3ccccc3)CC2)cc1` yielded a Ki of 14 nM.
Compound `Nc1cccc(CCN2CCN(CCCc3ccccc3)CC2)c1` has a Ki of 37 nM.
Compound `CC(C)(C)OC(=O)NCCC(=O)N1CCN(CCCc2ccccc2)CC1` has a Ki of 4560 nM.
In the case of `Nc1ccccc1CCN1CCN(CCCc2ccccc2)CC1`, the Ki is reported as 18 nM.
`O=C(Cc1ccc(Cl)c(Cl)c1)N1CCN(CCCc2ccccc2)CC1` was tested, and the Ki was 78 nM.
In the case of `O=C(Cc1ccc([N+](=O)[O-])cc1)N1CCN(CCCc2ccccc2)CC1`, the Ki is reported as 167 nM.
In the case of `COc1ccccc1CCN1CCN(CCCc2ccccc2)CC1`, the Ki is reported as 7.5 nM.
Compound `COc1ccccc1CCN1CCN(C(=O)Cc2ccccc2OC)CC1` has a Ki of over 10 nM.
`O=[N+]([O-])c1ccc(CCN2CCN(CCCc3ccccc3)CC2)cc1` was tested, and the Ki was 25 nM.
For `NCCN1CCN(CCCc2ccccc2)CC1`, the Ki was 188 nM.
Compound `NCCCC(=O)N1CCN(CCCc2ccccc2)CC1` has a Ki of 3840 nM.
Work on `O=C(Cc1cccc([N+](=O)[O-])c1)N1CCN(CCCc2ccccc2)CC1` yielded a Ki of 65 nM.
`CC(C)(C)OC(=O)NCCCC(=O)N1CCN(CCCc2ccccc2)CC1` showed a Ki of 126 nM.
In the case of `Clc1ccc(CCN2CCN(CCCc3ccccc3)CC2)cc1Cl`, the Ki is reported as 39 nM.
With `O=[N+]([O-])c1ccccc1CCN1CCN(CCCc2ccccc2)CC1` the Ki was 4.9 nM.
Work on `NCCC(=O)N1CCN(CCCc2ccccc2)CC1` yielded a Ki of 1780 nM.
Compound `COc1cccc(CCN2CCN(CCCc3ccccc3)CC2)c1` has a Ki of 10 nM.
`COc1cccc(CC(=O)N2CCN(CCCc3ccccc3)CC2)c1` gave a Ki of 206 nM.
`COc1ccc(CC(=O)N2CCN(CCCc3ccccc3)CC2)cc1` showed a Ki of 464 nM.
`NCCCN1CCN(CCCc2ccccc2)CC1` gave a Ki of 2000 nM.
In the case of `NCC(=O)N1CCN(CCCc2ccccc2)CC1`, the Ki is reported as 303 nM.

Each compound was assayed on Sigma 2 receptor (assay: Binding affinity was tested against sigma-2 receptor in presence of dextrallorphan in rat liver membranes; NA =data not available).
Assay type: cell membranes, Membrane
In short: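 Rat liver membranes (160 μg protein) were incubated with 5 nM [3H]DTG plus 1 μM dextrallorphan to mask σ-1 sites, in Tris-HCl pH 8.0, for 120 min at 25 °C. Twelve competitor concentrations spanned 0.05–10 000 nM or 0.5–100 000 nM. IC50 from curve fitting was converted to Ki by Cheng-Prusoff. Values are the mean ± SEM of 2–3 experiments, each run in duplicate.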
With `COc1cccc(CCN2CCN(C(=O)Cc3cccc(OC)c3)CC2)c1` the Ki was “Not Active”.
